Experimental findings from ChEMBL document CHEMBL1157011, “8-Sulfonyl-substituted tetrahydro-1H-pyrido[4,3-b]indoles as 5-HT6 receptor antagonists” (Eur J Med Chem, 2010) are described below.

SMILES strings stand for the structures. Calls of active or inactive are those of the source. No cut-off for these calls is given here.

For assay [1], the target named is T1, 5-hydroxytryptamine receptor 6 (Homo sapiens, UniProt P50406). The assay can be described thus: Antagonist activity at human recombinant 5HT6 receptor expressed in HEK293 cells assessed as inhibition of serotonin-induced cAMP production by LANCE assay relative to serotonin. The class given is functional, cell-based. The method in brief: (§1)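 HEK-293 cells with a tetracycline-inducible (T-Rex) human 5-HT6 receptor, grown in DMEM/10% FBS with blasticidin S and zeocin and induced with tetracycline the day before. Medium was swapped for HBSS with 1 mM MgCl2, 1 mM CaCl2, IBMX and 5 mM HEPES, pH 7.4. Compounds (0.1% DMSO) were added 15 min at RT, then 10 nM serotonin for 30 min. cAMP read by LANCE; 2 independent experiments in duplicate.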
T1 sequence (P50406 whole entry): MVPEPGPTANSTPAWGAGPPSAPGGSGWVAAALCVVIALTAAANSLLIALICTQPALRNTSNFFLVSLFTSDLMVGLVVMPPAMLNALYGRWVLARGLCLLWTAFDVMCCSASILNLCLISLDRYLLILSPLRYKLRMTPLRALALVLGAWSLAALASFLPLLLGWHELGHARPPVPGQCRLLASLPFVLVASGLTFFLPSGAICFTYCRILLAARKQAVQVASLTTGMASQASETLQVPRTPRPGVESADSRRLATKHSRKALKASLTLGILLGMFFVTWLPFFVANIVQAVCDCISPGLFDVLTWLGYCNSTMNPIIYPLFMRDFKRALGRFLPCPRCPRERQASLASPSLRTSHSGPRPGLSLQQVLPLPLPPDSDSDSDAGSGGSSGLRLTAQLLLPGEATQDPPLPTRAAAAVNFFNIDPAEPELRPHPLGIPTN
(cAMP levels reflect the balance of adenylyl cyclase and phosphodiesterase activity.)

In assay [2] the target is T1, 5-hydroxytryptamine receptor 6. Description: Antagonist activity at human recombinant 5HT6 receptor expressed in HEK293 cells assessed as inhibition of serotonin-induced cAMP production by LANCE assay. Type of assay: functional, cell-based. The procedure, abridged: as §1
The target in assay [3] is Sodium-dependent dopamine transporter (Homo sapiens) (UniProt Q01959). The assay can be described thus: Binding affinity to dopamine transporter at 10 uM by radioligand displacement assay. The method in brief: (§2)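 Target specificity panel: single-concentration competitive displacement of each target's radioligand, with compound at 1 µM or 10 µM as stated per line. Run by an outside contract lab under its internal protocols; mean ± SE, n = 2.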
Sodium-dependent dopamine transporter (Homo sapiens), sequence (Q01959 whole entry): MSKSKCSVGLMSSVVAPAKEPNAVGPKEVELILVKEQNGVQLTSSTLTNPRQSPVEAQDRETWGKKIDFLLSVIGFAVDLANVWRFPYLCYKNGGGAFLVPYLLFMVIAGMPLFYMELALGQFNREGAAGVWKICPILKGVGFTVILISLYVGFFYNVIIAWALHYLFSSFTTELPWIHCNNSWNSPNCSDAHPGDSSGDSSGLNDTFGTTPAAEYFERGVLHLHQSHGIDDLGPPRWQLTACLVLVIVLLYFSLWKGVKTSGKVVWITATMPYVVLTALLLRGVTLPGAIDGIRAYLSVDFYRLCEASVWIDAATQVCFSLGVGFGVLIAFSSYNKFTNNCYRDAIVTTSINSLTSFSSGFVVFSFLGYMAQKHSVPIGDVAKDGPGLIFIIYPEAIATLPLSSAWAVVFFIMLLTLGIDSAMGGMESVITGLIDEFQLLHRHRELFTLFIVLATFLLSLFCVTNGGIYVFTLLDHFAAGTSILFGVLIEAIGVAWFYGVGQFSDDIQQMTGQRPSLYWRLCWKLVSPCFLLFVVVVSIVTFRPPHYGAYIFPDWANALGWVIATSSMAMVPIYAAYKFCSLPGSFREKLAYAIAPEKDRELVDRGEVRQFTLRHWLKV
(In a radioligand displacement assay an active substance lowers the binding of a labelled ligand.)

In assay [4] the target is T2, Alpha-1A adrenergic receptor (Homo sapiens) (UniProt P35348).
T2 sequence (whole entry): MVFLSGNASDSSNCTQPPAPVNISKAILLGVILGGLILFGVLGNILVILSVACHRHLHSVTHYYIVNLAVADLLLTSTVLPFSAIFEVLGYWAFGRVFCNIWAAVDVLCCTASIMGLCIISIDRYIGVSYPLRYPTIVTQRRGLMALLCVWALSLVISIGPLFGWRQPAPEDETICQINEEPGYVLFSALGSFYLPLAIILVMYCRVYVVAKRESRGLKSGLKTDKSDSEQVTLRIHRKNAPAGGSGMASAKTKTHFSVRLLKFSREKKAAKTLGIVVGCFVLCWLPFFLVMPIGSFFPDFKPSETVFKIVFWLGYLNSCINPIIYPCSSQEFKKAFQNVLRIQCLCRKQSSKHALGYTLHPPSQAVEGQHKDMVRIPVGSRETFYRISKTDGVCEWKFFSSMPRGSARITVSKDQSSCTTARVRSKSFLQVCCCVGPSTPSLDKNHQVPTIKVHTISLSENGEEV
Description: Binding affinity to adrenergic alpha1A receptor at 10 uM by radioligand displacement assay. The method in brief: as §2

Assay [5] has as its target Sodium-dependent noradrenaline transporter (Homo sapiens) (UniProt P23975). Description: Binding affinity to norepinephrine transporter at 10 uM by radioligand displacement assay. The method in brief: as §2
Assay [6] deals with T3, Alpha-1D adrenergic receptor (Homo sapiens) (UniProt P25100).
T3 sequence (whole entry): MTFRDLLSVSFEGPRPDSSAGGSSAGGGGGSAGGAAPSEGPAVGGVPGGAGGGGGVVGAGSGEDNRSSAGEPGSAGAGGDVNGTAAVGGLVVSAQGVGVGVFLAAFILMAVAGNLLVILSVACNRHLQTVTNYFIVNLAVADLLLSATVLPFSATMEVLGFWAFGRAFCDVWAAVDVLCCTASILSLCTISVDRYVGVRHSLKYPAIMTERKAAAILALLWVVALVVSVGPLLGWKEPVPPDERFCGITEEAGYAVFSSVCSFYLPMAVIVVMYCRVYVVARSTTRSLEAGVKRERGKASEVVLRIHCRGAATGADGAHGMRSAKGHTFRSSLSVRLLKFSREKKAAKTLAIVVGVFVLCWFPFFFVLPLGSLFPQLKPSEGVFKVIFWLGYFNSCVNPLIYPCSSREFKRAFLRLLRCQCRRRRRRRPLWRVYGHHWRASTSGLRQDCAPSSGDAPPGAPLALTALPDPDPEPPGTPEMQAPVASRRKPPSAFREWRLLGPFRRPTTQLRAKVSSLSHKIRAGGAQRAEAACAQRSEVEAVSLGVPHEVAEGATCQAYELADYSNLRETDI
Description: Binding affinity to adrenergic Alpha-1D receptor at 10 uM by radioligand displacement assay. The procedure, abridged:
as §2

Assay [7] has as its target Sigma non-opioid intracellular receptor 1 (Homo sapiens) (UniProt Q99720). Description: Binding affinity to sigma 1 receptor at 10 uM by radioligand displacement assay. The method in brief:
as §2

The target in assay [8] is D(3) dopamine receptor (Homo sapiens) (UniProt P35462). Description: Binding affinity to dopamine D3 receptor at 10 uM by radioligand displacement assay. The method in brief:
as §2

In assay [9] the target is T4, Alpha-1B adrenergic receptor (Homo sapiens) (UniProt P35368).
T4 sequence (whole entry): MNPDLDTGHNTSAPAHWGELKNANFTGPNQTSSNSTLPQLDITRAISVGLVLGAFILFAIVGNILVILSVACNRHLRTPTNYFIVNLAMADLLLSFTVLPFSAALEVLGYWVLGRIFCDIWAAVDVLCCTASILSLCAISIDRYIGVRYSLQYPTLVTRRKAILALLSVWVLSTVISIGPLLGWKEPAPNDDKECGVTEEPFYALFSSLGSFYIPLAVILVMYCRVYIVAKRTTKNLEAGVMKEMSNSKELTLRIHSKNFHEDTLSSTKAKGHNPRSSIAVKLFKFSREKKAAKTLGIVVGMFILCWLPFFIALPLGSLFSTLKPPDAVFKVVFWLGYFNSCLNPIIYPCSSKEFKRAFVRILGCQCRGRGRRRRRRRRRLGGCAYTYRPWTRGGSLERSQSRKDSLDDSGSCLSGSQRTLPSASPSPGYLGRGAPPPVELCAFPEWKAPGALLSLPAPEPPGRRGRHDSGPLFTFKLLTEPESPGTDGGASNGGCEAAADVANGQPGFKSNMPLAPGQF
Description: Binding affinity to adrenergic Alpha-1B receptor at 10 uM by radioligand displacement assay. The method in brief:
as §2

Assay [10] addresses T5, Alpha-2A adrenergic receptor (Homo sapiens) (UniProt P08913).
T5 sequence (whole entry): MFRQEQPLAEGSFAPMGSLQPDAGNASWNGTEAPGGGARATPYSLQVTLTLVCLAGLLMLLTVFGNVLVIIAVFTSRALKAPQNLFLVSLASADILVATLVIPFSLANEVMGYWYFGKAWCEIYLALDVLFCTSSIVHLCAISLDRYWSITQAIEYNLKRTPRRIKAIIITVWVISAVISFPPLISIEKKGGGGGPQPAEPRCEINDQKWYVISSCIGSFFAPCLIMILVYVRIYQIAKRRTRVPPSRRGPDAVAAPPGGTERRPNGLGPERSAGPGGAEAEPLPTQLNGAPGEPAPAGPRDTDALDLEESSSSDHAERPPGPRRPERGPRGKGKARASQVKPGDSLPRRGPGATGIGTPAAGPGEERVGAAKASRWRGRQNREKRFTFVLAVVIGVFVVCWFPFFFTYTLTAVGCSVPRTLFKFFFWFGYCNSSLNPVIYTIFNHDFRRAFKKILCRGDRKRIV
Description: Binding affinity to adrenergic alpha2A receptor at 10 uM by radioligand displacement assay. The procedure, abridged: as §2

Assay [11] has as its target T1, 5-hydroxytryptamine receptor 6. The assay can be described thus: Binding affinity to human recombinant 5HT6 receptor by radioligand displacement assay. The procedure, abridged: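 Competitive displacement of the corresponding radioligand, run by an outside contract lab under its internal protocols. Data from one representative experiment in duplicate.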

Sigma non-opioid intracellular receptor 1 (Homo sapiens), sequence (Q99720 whole entry): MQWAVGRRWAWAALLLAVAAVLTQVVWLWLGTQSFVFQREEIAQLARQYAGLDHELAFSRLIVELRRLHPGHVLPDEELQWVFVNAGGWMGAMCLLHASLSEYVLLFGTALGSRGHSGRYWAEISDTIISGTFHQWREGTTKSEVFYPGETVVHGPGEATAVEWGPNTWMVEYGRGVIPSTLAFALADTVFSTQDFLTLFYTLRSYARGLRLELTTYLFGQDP
D(3) dopamine receptor (Homo sapiens), sequence (P35462 whole entry): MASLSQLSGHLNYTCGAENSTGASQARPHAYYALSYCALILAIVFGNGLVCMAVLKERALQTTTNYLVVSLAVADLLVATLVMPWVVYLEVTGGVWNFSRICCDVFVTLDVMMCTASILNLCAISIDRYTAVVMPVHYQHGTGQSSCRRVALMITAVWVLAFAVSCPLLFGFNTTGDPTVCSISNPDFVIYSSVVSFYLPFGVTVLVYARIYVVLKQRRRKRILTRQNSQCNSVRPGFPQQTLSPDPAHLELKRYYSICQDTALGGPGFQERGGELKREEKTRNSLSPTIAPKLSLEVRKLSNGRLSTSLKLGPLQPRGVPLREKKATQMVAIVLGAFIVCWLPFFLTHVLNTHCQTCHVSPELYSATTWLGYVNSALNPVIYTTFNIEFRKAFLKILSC
Sodium-dependent noradrenaline transporter (Homo sapiens), sequence (P23975 whole entry): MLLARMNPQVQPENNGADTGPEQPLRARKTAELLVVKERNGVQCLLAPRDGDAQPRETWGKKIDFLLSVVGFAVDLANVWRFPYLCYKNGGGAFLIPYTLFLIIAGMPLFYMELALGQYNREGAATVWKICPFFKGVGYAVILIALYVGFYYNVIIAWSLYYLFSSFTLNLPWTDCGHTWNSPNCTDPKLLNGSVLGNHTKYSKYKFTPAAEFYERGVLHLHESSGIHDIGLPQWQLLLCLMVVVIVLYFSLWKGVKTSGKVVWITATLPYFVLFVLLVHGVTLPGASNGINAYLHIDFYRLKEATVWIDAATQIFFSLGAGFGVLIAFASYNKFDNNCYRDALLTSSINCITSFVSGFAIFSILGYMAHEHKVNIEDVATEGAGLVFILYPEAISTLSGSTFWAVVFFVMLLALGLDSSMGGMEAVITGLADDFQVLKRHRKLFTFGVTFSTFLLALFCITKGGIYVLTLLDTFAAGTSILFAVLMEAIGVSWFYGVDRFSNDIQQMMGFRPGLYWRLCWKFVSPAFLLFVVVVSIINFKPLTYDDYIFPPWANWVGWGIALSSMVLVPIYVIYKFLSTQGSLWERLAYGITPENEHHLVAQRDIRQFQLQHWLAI

For `CN1CCN(S(=O)(=O)c2ccc3[nH]c4c(c3c2)CN(C)CC4)CC1`, in assay [1], the Imax is 100%.
Still for that read-out and setting: next, `CN1CCc2c(c3cc(S(=O)(=O)c4ccccc4)ccc3n2CCc2ccccn2)C1`: 100%.
With `Cc1ccc(S(=O)(=O)n2c3c(c4cc(S(=O)(=O)c5ccccc5)ccc42)CN(C)CC3)cc1`, the IC50 (commonly the concentration that gives 50% inhibition) in assay [2] (read-out: IC50) was 28 µM. In addition, in assay [1], the Imax amounted to 100%.
Regarding `CN1CCc2c(c3cc(S(C)(=O)=O)ccc3n2C)C1.Cl`, the IC50 result in assay [2] (hek293) is “Not Active”.
`CN1CCc2c(c3cc(S(=O)(=O)c4ccccc4)ccc3n2C)C1`: the result in assay [3], in [4], in [5], in assay [6], in assay [7] and in assay [8] was Active. The outcome in assay [9] and in assay [10] was Active. Also, in [1], the Imax was found to be 100%. The Ki (commonly the equilibrium dissociation constant of an inhibitor or competing ligand from its target) in [11] came out at 0.0057 µM.
As to `O=S(=O)(Nc1cccc(F)c1)c1ccc2[nH]c3c(c2c1)CN(Cc1ccccc1)CC3`, in assay [2] (read-out: IC50), the IC50 was 3.9 µM. Moreover, the Imax in assay [1] worked out at 100%.
